From ChEMBL document CHEMBL1125199, “Comparison of azabicyclic esters and oxadiazoles as ligands for the muscarinic receptor” (J Med Chem, 1991)

Legend:
[1] = molecular target: Muscarinic acetylcholine receptor; experiment: The compound was tested in vitro for central muscarinic acetylcholine receptor affinity to displace [3H]oxotremorine-M from rat cerebral cortex; Value ranges from 14-27; format: tissue-based
[2] = molecular target: T1, Muscarinic acetylcholine receptor (Rattus norvegicus) (UniProt P08482+P08483+P08485+P08911+P10980); experiment: Relative binding of QNB and OXO-M to muscarininc receptors (ratio of IC50); format: protein assay
How it was run: (§1)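 Ratio of IC50 for [3H]QNB displacement to IC50 for [3H]OXO-M displacement in rat cerebral cortex membranes. [3H]QNB at 0.27 nM; [3H]OXO-M at 2 nM with 2 mM MgCl2. Both incubated at 37 °C for 30 min in 50 mM Tris pH 7.7.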

Mus musculus [3] = experiment: Dose administered subcutaneously which causes a fall of 3 degrees C in mean rectal temperature in group of 5 mice; format: functional
How it was run: (§2)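 Male CDI mice, 25–32 g, housed singly; rectal temperature read by thermocouple probe at 2.5 cm depth, three baseline readings at 20–30 min intervals, then every 15 min after dosing. ED3 read graphically as the dose giving a 3 °C fall in mean rectal temperature, groups of five; 95% confidence intervals given.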

Mus musculus [4] = experiment: Dose administered perorally which causes a fall of 3 degrees C in mean rectal temperature in group of 5 mice; format: functional; how it was run: as §2
[5] = molecular target: Muscarinic acetylcholine receptor; experiment: The compound was tested in vitro for central muscarinic acetylcholine receptor affinity to displace [3H]quinuclidinyl benzilate from rat cerebral cortex; Value ranges from 6200-6700; format: tissue-based
[6] = molecular target: Muscarinic acetylcholine receptor; experiment: The compound was tested in vitro for central muscarinic acetylcholine receptor affinity to displace [3H]quinuclidinyl benzilate from rat cerebral cortex; Value ranges from 1800-3000; format: tissue-based
[7] = molecular target: Muscarinic acetylcholine receptor; experiment: The compound was tested in vitro for central muscarinic acetylcholine receptor affinity to displace [3H]oxotremorine-M from rat cerebral cortex; Value ranges from 25-31; format: tissue-based
[8] = molecular target: Muscarinic acetylcholine receptor; experiment: The compound was tested in vitro for central muscarinic acetylcholine receptor affinity to displace [3H]quinuclidinyl benzilate from rat cerebral cortex; Value ranges from 930-1100; format: tissue-based
[9] = molecular target: Muscarinic acetylcholine receptor; experiment: The compound was tested in vitro for central muscarinic acetylcholine receptor affinity to displace [3H]oxotremorine-M from rat cerebral cortex; Value ranges from 1.6-3.9; format: tissue-based
[10] = molecular target: Muscarinic acetylcholine receptor; experiment: The compound was tested in vitro for central muscarinic acetylcholine receptor affinity to displace [3H]quinuclidinyl benzilate from rat cerebral cortex; Value ranges from 8000-11000; format: tissue-based
[11] = molecular target: Muscarinic acetylcholine receptor; experiment: The compound was tested in vitro for central muscarinic acetylcholine receptor affinity to displace [3H]oxotremorine-M from rat cerebral cortex; Value ranges from 34-52; format: tissue-based
[12] = molecular target: T1, Muscarinic acetylcholine receptor (Rattus norvegicus); experiment: It is the ratio of IC50 (QNB) to that of IC50 (OXO-M); format: protein assay; how it was run: as §1
[13] = molecular target: Muscarinic acetylcholine receptor; experiment: The compound was tested in vitro for central muscarinic acetylcholine receptor affinity to displace [3H]oxotremorine-M from rat cerebral cortex; Value ranges from 75-80; format: tissue-based
[14] = molecular target: Muscarinic acetylcholine receptor; experiment: The compound was tested in vitro for central muscarinic acetylcholine receptor affinity to displace [3H]quinuclidinyl benzilate from rat cerebral cortex; Value ranges from 11000-14000; format: tissue-based
[15] = molecular target: Muscarinic acetylcholine receptor; experiment: The compound was tested in vitro for central muscarinic acetylcholine receptor affinity to displace [3H]quinuclidinyl benzilate from rat cerebral cortex; Value ranges from 44000-60000; format: tissue-based
[16] = molecular target: Muscarinic acetylcholine receptor; experiment: The compound was tested in vitro for central muscarinic acetylcholine receptor affinity to displace [3H]oxotremorine-M from rat cerebral cortex; Value ranges from 190-280; format: tissue-based
[17] = molecular target: Muscarinic acetylcholine receptor; experiment: The compound was tested in vitro for central muscarinic acetylcholine receptor affinity to displace [3H]oxotremorine-M from rat cerebral cortex; Value ranges from 93-280; format: tissue-based
[18] = molecular target: Muscarinic acetylcholine receptor; experiment: The compound was tested in vitro for central muscarinic acetylcholine receptor affinity to displace [3H]quinuclidinyl benzilate from rat cerebral cortex; Value ranges from 48000-100000; format: tissue-based
[19] = molecular target: Muscarinic acetylcholine receptor; experiment: The compound was tested in vitro for central Muscarinic acetylcholine receptor affinity to displace [3H]oxotremorine-M from rat cerebral cortex; Value ranges from 12-18; format: tissue-based
[20] = It is the ratio of IC50(QNB) to that of IC50(OXO-M); how it was run: as §1
Mus musculus [21] = experiment: Dose administered subcutaneously which causes a fall of 3 degrees C in mean rectal temperature in group of 5 mice.; format: functional; how it was run: as §2
[22] = molecular target: Muscarinic acetylcholine receptor; experiment: The compound was tested in vitro for central Muscarinic acetylcholine receptor affinity to displace [3H]quinuclidinyl benzilate from rat cerebral cortex; Value ranges from […]; format: tissue-based
[23] = molecular target: Muscarinic acetylcholine receptor; experiment: The compound was tested in vitro for central muscarinic acetylcholine receptor affinity to displace [3H]quinuclidinyl benzilate from rat cerebral cortex; Value ranges from 1700-2000; format: tissue-based
[24] = molecular target: Muscarinic acetylcholine receptor; experiment: The compound was tested in vitro for central muscarinic acetylcholine receptor affinity to displace [3H]oxotremorine-M from rat cerebral cortex; Value ranges from 6-29; format: tissue-based
[25] = molecular target: Muscarinic acetylcholine receptor; experiment: The compound was tested in vitro for central muscarinic acetylcholine receptor affinity to displace [3H]oxotremorine-M from rat cerebral cortex; Value ranges from 73-120; format: tissue-based
[26] = molecular target: Muscarinic acetylcholine receptor; experiment: The compound was tested in vitro for central muscarinic acetylcholine receptor affinity to displace [3H]quinuclidinyl benzilate from rat cerebral cortex; Value ranges from 15000-45000; format: tissue-based

## COC(=O)C12CCCN(CC1)C2 (stereo not drawn)
[1]
  IC50: 0.019 µM
[2]
  Ratio: 340
Mus musculus [3]
  ED3: 0.078 mg/kg
Mus musculus [4]
  ED3: >0.3 mg/kg
[5]
  IC50: 6.4 µM

## Cc1noc([C@@H]2C[C@H]3CCN(C3)C2)n1
[2]
  Ratio: 84
[6]
  IC50: 2.4 µM
[7]
  IC50: 0.028 µM

## Cc1noc([C@@H]2CN3CC[C@@H]2C3)n1
[8]
  IC50: 1 µM
[2]
  Ratio: 360
Mus musculus [3]
  ED3: 0.0005 mg/kg
Mus musculus [4]
  ED3: 0.0011 mg/kg
[9]
  IC50: 0.0028 µM

## Cc1nnc(C23CCCN(CC2)C3)o1 (stereo not drawn)
[10]
  IC50: 9.4 µM
[11]
  IC50: 0.042 µM
[12]
  Ratio: 220

## COC(=O)[C@@H]1C[C@H]2CCN(C2)C1
[2]
  Ratio: 160
[13]
  IC50: 0.077 µM
[14]
  IC50: 12 µM

## COC(=O)[C@@H]1CN2CC[C@@H]1C2
[15]
  IC50: 51 µM
[2]
  Ratio: 220
Mus musculus [3]
  ED3: 0.41 mg/kg
Mus musculus [4]
  ED3: >10 mg/kg
[16]
  IC50: 0.23 µM

## Cc1nnc(C23CCN(CC2)C3)o1
[17]
  IC50: 0.18 µM
[18]
  IC50: 70 µM
[12]
  Ratio: 380

## Cc1noc(C23CCCN(CC2)C3)n1 (stereo not drawn)
[19]
  IC50: 0.015 µM
[20]
  Ratio: 230
Mus musculus [4]
  ED3: 0.018 mg/kg
Mus musculus [21]
  ED3: 0.0029 mg/kg
[22]
  IC50: 3.5 µM

## Cc1noc(C2CN3CCC2CC3)n1 (stereo not drawn)
[2]
  Ratio: 130
[23]
  IC50: 1.8 µM
[24]
  IC50: 0.014 µM

## Cc1nc([C@@H]2CN3CC[C@@H]2C3)no1
[2]
  Ratio: 290
[25]
  IC50: 0.092 µM
[26]
  IC50: 27 µM
